Experimental data: ChEMBL document CHEMBL2029239, “Identification, design and biological evaluation of bisaryl quinolones targeting Plasmodium falciparum type II NADH:quinone oxidoreductase (PfNDH2)” (J Med Chem, 2012)

Key:
[1] = tested on: Plasmodium falciparum; test: Antimalarial activity against blood stage forms of Plasmodium falciparum 3D7; type: functional, organism-based
[2] = Inhibition of Plasmodium falciparum recombinant NDH2 expressed in Escherichia coli F571 using decyclubiquinone as substrate at 1 min by spectrophotometry
[3] = tested on: Plasmodium falciparum; test: Antimalarial activity against atoquinone-resistant Plasmodium falciparum TM90C2B; type: functional, organism-based
[4] = tested on: Plasmodium berghei; test: Antimalarial activity against Plasmodium berghei infected in CD1 mouse assessed as decrease in parasitemia at 20 mg/kg, po administered using Na2CO3 vehicle measured on day 4 relative to control; type: functional; design: scale not given: the % may be the effect or the level left
In short: (§1)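 Peters' standard 4-day suppressive test in male CD-1 mice infected with Plasmodium berghei by intraperitoneal injection. Compound given orally at 20 mg/kg, with 5 mice per group. Read-out is % parasite clearance on day 4. Vehicles were SSV (often as suspensions), DET (fully dissolved) or sodium carbonate solution, as specified in each line.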

[5] = tested on: Plasmodium falciparum; test: Antimalarial activity against chloroquine-resistant Plasmodium falciparum W2; type: functional, organism-based
[6] = tested on: Plasmodium berghei; test: Antimalarial activity against Plasmodium berghei infected in CD1 mouse assessed as decrease in parasitemia at 20 mg/kg, po administered using 5% DMSO and 5% EtOH in tetraglycol vehicle measured on day 4 relative to control; type: functional; design: scale not given: the % may be the effect or the level left; in short: as §1
[7] = tested on: Plasmodium berghei; test: Antimalarial activity against Plasmodium berghei infected in CD1 mouse assessed as decrease in parasitemia at 20 mg/kg, po administered using standard suspension vehicle measured on day 4 relative to control; type: functional; design: scale not given: the % may be the effect or the level left; in short: as §1
[8] = Inhibition of Plasmodium falciparum cytochrome b-c1 complex using decylubiquinol as substrate by spectrophotometry

SMILES | IC50 [1] [nM] | IC50 [2] [nM] | IC50 [3] [nM] | further results
Cc1c(-c2ccc(Cc3ccccc3)cc2)[nH]c2ccccc2c1=O | 107 | 27.4 | 416 | –
Cc1c(-c2ccc(Cc3ccc(OC(F)(F)F)cc3)cc2)nc2cc(Cl)ccc2c1OP(=O)(O)O | – | – | – | Activity [4]: 100%
Cc1c(-c2ccc(Cc3ccc(OC(F)(F)F)cc3)cc2)n(O)c2cc(Cl)ccc2c1=O | 149 | – | > 1000 | –
O=c1cc(-c2ccc(OC(F)(F)F)cc2)[nH]c2ccccc12 | 675 | 47.9 | – | –
Cc1c(-c2ccc(Cc3ccc(OC(F)(F)F)cc3)cc2F)[nH]c2cc(Cl)ccc2c1=O | 30 | – | – | –
Cc1[nH]c2ccccc2c(=O)c1-c1ccc(Cc2ccc(OC(F)(F)F)cc2)cc1 | 36 | 492 | – | IC50 [5]: 42 nM
CCOC(=O)c1c(-c2ccc(Cc3ccc(OC(F)(F)F)cc3)cc2)[nH]c2cc(Cl)ccc2c1=O | 26 | – | 92 | –
O=C1C(O)=C([C@H]2CC[C@H](c3ccc(Cl)cc3)CC2)C(=O)c2ccccc21 [ATOVAQUONE] | – | – | – | Activity [6]: 100%; Activity [7]: 100%
O=c1cc(-c2ccc(Cc3ccc(OC(F)(F)F)cc3)cc2)n(O)c2ccccc12 | 263 | 71 | 403 | –
Cc1c(-c2ccc(Br)cc2)[nH]c2ncccc2c1=O | > 1000 | – | – | –
O=c1c(CO)c(-c2ccc(Cc3ccc(OC(F)(F)F)cc3)cc2)[nH]c2cc(Cl)ccc12 | 63 | – | 330 | –
COc1ccc(Cc2ccc(-c3[nH]c4ccccc4c(=O)c3C)cc2)cc1 | 37 | 113 | 577 | –
O=c1cc(-c2ccc(Cc3ccc(OC(F)(F)F)cc3)cc2)[nH]c2ccccc12 | 48 | 6.2 | 251 | IC50 [5]: 36 nM; IC50 [8]: 13.9 nM
Cc1c(-c2ccc(Cc3ccc(OC(F)(F)F)cc3)cc2)[nH]c2cc(F)ccc2c1=O | 69 | 12.1 | 191 | –
Cc1c(-c2cccc(Cc3ccc(OC(F)(F)F)cc3)c2)[nH]c2cc(Cl)ccc2c1=O | 34 | – | 94 | –
COc1cc2[nH]c(-c3ccc(Cc4ccc(OC(F)(F)F)cc4)cc3)cc(=O)c2cc1F | 39 | – | – | –
Cc1c(-c2ccc(Cc3ccc(OC(F)(F)F)cc3)cc2)[nH]c2cc(F)c(F)cc2c1=O | 24 | 30.9 | 207 | –
COc1ccc2c(=O)c(C)c(-c3ccc(Cc4ccc(OC(F)(F)F)cc4)cc3)[nH]c2c1 | 8 | – | – | IC50 [5]: 13 nM
O=c1cc(-c2ccc(Cc3ccc(OC(F)(F)F)cc3)cc2)[nH]c2cc(Cl)c(Cl)cc12 | 28 | 173 | – | –
CCOC(=O)Oc1c(-c2ccc(Cc3ccc(OC(F)(F)F)cc3)cc2)c(C)nc2ccccc12 | 27 | – | 224 | –
Cc1c(-c2ccc(Cc3ccc(OC(F)(F)F)cc3)cc2)c(=O)c2ccccc2n1O | 175 | 13.5 | 670 | –

SMILES | IC50 [1] [nM] | IC50 [2] [nM] | IC50 [3] [nM] | further results
CCOC(=O)Oc1c(C)c(-c2ccc(Cc3ccc(OC(F)(F)F)cc3)cc2)nc2ccccc12 | 27 | – | 6.8 | –
Cc1c(-c2ccc(Cc3ccc(OC(F)(F)F)cc3)cc2)[nH]c2ncccc2c1=O | 407 | 97 | 1880 | –
Cc1c(-c2ccc(Oc3ccc(Cl)cc3)cc2)[nH]c2ccccc2c1=O | 230 | 36 | 797 | –
O=c1cc(-c2ccc(O)cc2)[nH]c2ccccc12 | > 1000 | – | – | –
Cc1c(-c2ccc(C(F)(F)F)cc2)[nH]c2ncccc2c1=O | > 1000 | – | – | –
O=c1cc(-c2ccc(Cc3ccc(OC(F)(F)F)cc3)cc2)[nH]c2cc(F)c(F)cc12 | 16 | – | 626 | –
O=c1c(Cl)c(-c2ccc(Cc3ccc(OC(F)(F)F)cc3)cc2)[nH]c2ccccc12 | 19 | 137 | 328 | IC50 [5]: 22 nM
O=c1cc(-c2ccc(Cc3ccc(OC(F)(F)F)cc3)cc2)[nH]c2ccc(N3CCNCC3)cc12 | 430 | – | – | –
Cc1c(-c2ccc(Cc3ccc(OC(F)(F)F)cc3)cc2)nc2cc(Cl)ccc2c1OC(=O)N1CCOCC1 | – | – | – | Activity [4]: 100%
O=c1cc(-c2ccc(Cc3ccc(OC(F)(F)F)cc3)cc2)[nH]c2cc(N3CCNCC3)ccc12 | 443 | – | – | –
Cc1c(-c2cccc(Cc3ccc(OC(F)(F)F)cc3)c2)[nH]c2ccc(Cl)cc2c1=O | 8.4 | – | 31 | –
Cc1c(-c2ccc(Oc3ccc(OC(F)(F)F)cc3)cc2)n(O)c2ccccc2c1=O | 35 | 108 | 566 | –
Cc1c(-c2ccc(Cc3ccc(OC(F)(F)F)cc3)cc2)n(O)c2ccccc2c1=O | 22 | 55.2 | 217 | IC50 [5]: 8 nM
Cc1c(-c2ccc(Cc3ccc(F)cc3)cc2)[nH]c2cc(Cl)ccc2c1=O | – | 196 | – | –
O=c1cc(-c2ccc(Cc3ccc(OC(F)(F)F)cc3)cc2)[nH]c2cc(O)c(F)cc12 | > 1000 | – | – | –
CCOC(=O)c1c(-c2ccc(Cc3ccc(OC(F)(F)F)cc3)cc2)[nH]c2ccccc2c1=O | 39.6 | 268 | 1400 | –
Cc1c(-c2cccc(Cc3ccc(OC(F)(F)F)cc3)c2)[nH]c2ccccc2c1=O | 26 | 50 | 65 | IC50 [8]: 219 nM
Cc1c(-c2ccc(Cc3ccc(F)cc3)cc2)[nH]c2ccccc2c1=O | 83 | < 1 | 273 | IC50 [8]: 25.5 nM
CCOC(=O)Oc1c(C)c(-c2ccc(Oc3ccc(OC(F)(F)F)cc3)cc2)nc2ccccc12 | 60 | – | 406 | –
Cc1[nH]c2ccccc2c(=O)c1-c1ccc(Oc2ccc(OC(F)(F)F)cc2)cc1 | 10 | 190 | – | IC50 [5]: 34 nM
O=c1cc(-c2ccc(C(F)(F)F)cc2)[nH]c2ccccc12 | 579 | 52.9 | – | –

Second part, led by results:

IC50 [1] [nM] | SMILES | IC50 [2] [nM] | IC50 [3] [nM] | further results
212 | Cc1c(-c2ccc(Cc3ccc(OC(F)(F)F)cc3)cc2)[nH]c2cc(C(F)(F)F)ccc2c1=O | – | – | –
654 | Cc1c(-c2ccc(Cc3ccc(OC(F)(F)F)cc3)cc2)[nH]c2ccc(C(F)(F)F)cc2c1=O | – | – | –
664 | COc1cccc2[nH]c(-c3ccc(Cc4ccc(OC(F)(F)F)cc4)cc3)c(C)c(=O)c12 | – | – | –
819 | Cc1c(-c2ccc(Cc3ccc(OC(F)(F)F)cc3)cc2)[nH]c2c(O)cccc2c1=O | – | – | –
797 | O=c1c(-c2ccc(Oc3ccc(OC(F)(F)F)cc3)cc2)c[nH]c2ccccc12 | – | – | –
465 | Cc1c(-c2ccc(Cc3ccc(OC(F)(F)F)cc3)cc2)[nH]c2ccc(O)cc2c1=O | – | – | –
272 | COC(=O)c1ccc(Cc2ccc(-c3cc(=O)c4ccccc4[nH]3)cc2)cc1 | 19 | – | –
560 | COc1ccc(-c2[nH]c3ccccc3c(=O)c2Cl)cc1 | 1670 | – | –
> 1000 | COc1ccc(-c2cc(=O)c3ccccc3[nH]2)cc1 | – | – | –
38 | Cc1c(-c2ccc(Cc3ccc(OC(F)(F)F)cc3)cc2)[nH]c2cc(Cl)c(F)cc2c1=O | – | – | –
> 1000 | COc1ccc(-c2[nH]c3ncccc3c(=O)c2C)cc1 | – | – | –
513 | O=c1c(Cl)c(-c2ccc(OC(F)(F)F)cc2)[nH]c2ccccc12 | 253 | – | –
506 | Cc1c(-c2ccc(Cc3ccc(F)cc3)cc2)[nH]c2ncccc2c1=O | – | – | –
752 | Cc1c(-c2ccc(C(F)(F)F)cc2)[nH]c2ccccc2c1=O | 88.5 | – | –
139 | Cc1c(-c2ccc(Cc3ccc(OC(F)(F)F)cc3)cc2)[nH]c2cc(O)ccc2c1=O | – | – | –
381 | COc1cccc2c(=O)c(C)c(-c3ccc(Cc4ccc(OC(F)(F)F)cc4)cc3)[nH]c12 | – | – | –
719 | Cc1c(-c2ccc(Oc3cccc(OCCN4CCOCC4)c3)cc2)[nH]c2ccccc2c1=O | – | – | –
200 | O=c1c(CO)c(-c2ccc(Oc3ccc(OC(F)(F)F)cc3)cc2)[nH]c2cc(Cl)ccc12 | – | – | –
> 1000 | Cc1c(-c2ccc(OC(F)(F)F)cc2)[nH]c2ncccc2c1=O | – | – | –
70 | Cc1c(-c2ccc(Cc3ccc(OC(F)(F)F)cc3)cc2)[nH]c2cc(F)c(Cl)cc2c1=O | – | – | –
355 | Cc1c(-c2ccc(Cc3cccc(OCCN4CCOCC4)c3)cc2)[nH]c2ccccc2c1=O | 279 | – | –
> 1000 | Cc1c(-c2ccc(OC(F)(F)F)cc2)[nH]c2ccccc2c1=O | – | – | –
> 1000 | O=c1cc(-c2ccc(Cc3ccc(CO)cc3)cc2)[nH]c2ccccc12 | – | – | –
465 | COc1ccc2[nH]c(-c3ccc(Cc4ccc(OC(F)(F)F)cc4)cc3)c(C)c(=O)c2c1 | – | – | –
408 | CC(=O)Oc1cccc2c(=O)c(C)c(-c3ccc(Cc4ccc(OC(F)(F)F)cc4)cc3)[nH]c12 | – | – | –
91 | O=c1c(-c2ccc(Oc3ccc(OC(F)(F)F)cc3)cc2)c(CO)[nH]c2ccccc12 | > 56000 | – | –
> 1000 | Cc1c(-c2ccc(Oc3ccc(OCCN4CCOCC4)cc3)cc2)[nH]c2ccccc2c1=O | – | – | –
